From paper PMC7446891 (Bioorganic & medicinal chemistry, 2020)

biological target: EphA2 (Homo sapiens, UniProt P29317); assay: EphA2 activation; type: cell-based; details: 2 μM in 0.1% DMSO, 1hr, U251 EphA2 cells, vs DMSO control
Method in brief: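 EphA2-overexpressing U251 cells were seeded at 100,000/well, grown 24 h, then given 2 μM test compound in 0.1% DMSO (1 hr per legend; methods text gives 30 min), with 0.1% DMSO vehicle. Cells were lysed 20 min in modified RIPA (pH 7.4, vanadate, NaF, protease inhibitors), immunoprecipitated, then blotted for pEphA/B (1:500) and EphA2 (1:1000), HRP anti-rabbit, chemiluminescence. Bands were quantified by densitometry, 3 experiments, unpaired t-test vs DMSO.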

Sequence of EphA2 (P29317 24-976): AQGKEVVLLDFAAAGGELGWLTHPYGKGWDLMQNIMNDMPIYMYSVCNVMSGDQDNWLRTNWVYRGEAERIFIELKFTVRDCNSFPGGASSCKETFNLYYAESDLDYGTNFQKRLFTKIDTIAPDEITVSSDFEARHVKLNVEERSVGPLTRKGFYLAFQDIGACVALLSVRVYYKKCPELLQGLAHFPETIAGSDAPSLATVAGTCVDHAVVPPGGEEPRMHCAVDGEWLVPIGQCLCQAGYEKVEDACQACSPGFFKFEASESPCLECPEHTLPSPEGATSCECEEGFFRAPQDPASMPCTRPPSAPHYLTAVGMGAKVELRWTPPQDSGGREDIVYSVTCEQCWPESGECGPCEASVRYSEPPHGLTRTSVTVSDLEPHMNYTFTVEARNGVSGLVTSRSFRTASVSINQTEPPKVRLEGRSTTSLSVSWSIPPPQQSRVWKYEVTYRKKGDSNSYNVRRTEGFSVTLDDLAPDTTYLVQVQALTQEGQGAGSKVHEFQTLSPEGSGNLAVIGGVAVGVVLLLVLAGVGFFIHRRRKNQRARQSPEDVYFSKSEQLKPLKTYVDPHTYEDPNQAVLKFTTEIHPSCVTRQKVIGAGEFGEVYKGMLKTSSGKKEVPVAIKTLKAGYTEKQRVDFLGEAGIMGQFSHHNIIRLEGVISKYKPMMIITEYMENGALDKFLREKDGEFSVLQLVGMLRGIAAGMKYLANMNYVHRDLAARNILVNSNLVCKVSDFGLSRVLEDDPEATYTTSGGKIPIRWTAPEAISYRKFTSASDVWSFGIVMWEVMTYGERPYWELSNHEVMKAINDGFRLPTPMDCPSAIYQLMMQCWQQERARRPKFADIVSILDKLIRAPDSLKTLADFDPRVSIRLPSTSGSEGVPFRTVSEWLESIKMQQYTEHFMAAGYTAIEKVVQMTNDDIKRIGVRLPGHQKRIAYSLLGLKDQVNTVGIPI

Row | Structure (SMILES) | EphA2 phosphorylation (pEphA/B vs total EphA2)
1 | COc1cc2nc(N3CCN(C(=O)c4cccc(NC(=O)OCCOCCOCCOC(=O)Nc5cccc(C(=O)N6CCN(c7nc(N)c8cc(OC)c(OC)cc8n7)CC6)c5)c4)CC3)nc(N)c2cc1OC [Compound 7bg, (ethane-1,2-diylbis(oxy))bis(ethane-2,1-diyl)bis((3-(4-(4-amino-6,7-dimethoxyquinazolin-2-yl)piperazine-1-carbonyl)phenyl)carbamate)] | statistical significance compared to control
2 | COc1cc2nc(N3CCN(C(=O)OCCOC(=O)N4CCN(c5nc(N)c6cc(OC)c(OC)cc6n5)CC4)CC3)nc(N)c2cc1OC [Compound 3d, ethane-1,2-diyl bis(4-(4-amino-6,7-dimethoxyquinazolin-2-yl)piperazine-1-carboxylate)] | did not show clear EphA2 activation
3 | COc1cc2nc(N3CCN(C(=O)Oc4ccc(C(C)(C)c5ccc(OC(=O)N6CCN(c7nc(N)c8cc(OC)c(OC)cc8n7)CC6)cc5)cc4)CC3)nc(N)c2cc1OC [Compound 3e, propane-2,2-diylbis(4,1-phenylene)bis(4-(4-amino-6,7-dimethoxyquinazolin-2-yl)piperazine-1-carb oxylate)] | better activity to induce EphA2 phosphorylation
